Cl transport mod: modulates chloride dependent transport by human KCC2; KCC2 cells, thallium flux FluoZin-2 fluorescence; B-score of Tl+ flux slope (higher = more flux/activation; lower = inhibition) at 10 µM; 190,000 compounds, 2.2% hits; AID 1456;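 active = thallium flux slope and its plate-corrected score both differing from the plate sample mean at a set confidence after two filtering rounds, in either direction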;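 note: slope of fluorescence scaled to starting intensity during 10 to 20 s after thallium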
PMI act satM6P: PMI (human) activation, high substrate; 190,000 compounds, 0.34% hits; P34949; activation factor at 20 µM; coupled PMI enzyme assay, resazurin fluorescence, 20 min; stronger effect = higher value; 1 = untreated enzyme, 0 = substrate-free blank;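 active = activation factor of 2 or more at 20 µM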
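Technique: Diaphorase-driven resazurin-to-resorufin fluorescence, excitation 544, emission 590 nm | Assay system: Human PMI in coupled enzyme assay | Times: Enzyme reaction with compound 20 min at room temperature | Medium: HEPES-buffered pH 7.4 with magnesium and detergent | Reagent: Mannose-6-phosphate 1.0 mM (near-saturating) plus 0.22 mM NADP+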
ROMK primary: modulators of human ROMK potassium channel; 130,000 compounds, 2% hits; B-score at 10 µM; Tet-inducible ROMK, thallium flux fluorescence; actives lie on both sides; P48048;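 active = signal ratio slope over the read window, or its plate-corrected B-score, at least 3 SD from the plate mean, either direction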;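 note: B-score of the F/F0 ratio slope over 7 to 12 s after thallium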
Target sequence (P48048 whole entry, looked up): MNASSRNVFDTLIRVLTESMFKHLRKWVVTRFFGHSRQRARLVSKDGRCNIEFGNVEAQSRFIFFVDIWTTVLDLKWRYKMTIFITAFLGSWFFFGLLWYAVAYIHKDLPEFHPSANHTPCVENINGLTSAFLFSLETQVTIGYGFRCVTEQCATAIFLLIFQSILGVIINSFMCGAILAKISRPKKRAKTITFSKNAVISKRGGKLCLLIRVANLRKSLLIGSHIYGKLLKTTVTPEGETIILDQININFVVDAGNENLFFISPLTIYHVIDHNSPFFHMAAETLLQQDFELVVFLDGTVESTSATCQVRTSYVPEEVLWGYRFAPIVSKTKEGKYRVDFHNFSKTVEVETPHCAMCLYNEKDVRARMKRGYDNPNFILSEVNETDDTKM
PMI act: increases human mannose-6-phosphate isomerase activity. P34949. purified human PMI, coupled resazurin fluorescence, 20 min; stronger effect = higher value; 1 = vehicle control, 0 substrate-free wells. activation factor at 20 µM. 190,000 compounds, 0.005% hits;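 active = activation factor of 2 or more at 20 µM, relative to plate controls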
ABCG2 block: blocks JC-1 efflux by human ABCG2 transporter. Q9UNQ0. IgMXP3 cells, flow cytometry. inhibition, % at 6.6 µM. 190,000 compounds, 0.1% hits. AID 1325;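 active = inhibition above 80%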;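 note: 0% = DMSO and 100% = nicardipine control wells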
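material = IgMXP3 (ABCG2) plus far-red-tagged CCRF-Adr (ABCB1) cells | amount = 3 million cells/mL, equal mix of both lines | also added = JC-1 transporter substrate | dosing = one concentration, 6.6 µM final | schedule = 10 min at 25 °C | measured by = flow cytometric JC-1 green MFI at 530 nm | read-out basis = percent efflux inhibition, scaled nicardipine 100% to DMSO 0%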
ABCB1 inh: human ABCB1 inhibition, ABCG2 as counter-screen. AID 1326. 190,000 compounds, 0.067% hits. CCRF-Adr cells, JC-1 efflux, flow cytometry. inhibition, % at 6.6 µM. P08183; in the data active = inhibition above about 40%;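 note: 0% = vehicle and 100% = reference inhibitor; higher value means more JC-1 retained so stronger ABCB1 efflux block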
ABCB1 confirm: confirmation of human ABCB1 transporter inhibitors, ABCG2 counter-screen; CCRF-Adr cells, JC-1 efflux, flow cytometry; 270 compounds, 7% hits; shares compounds with ABCG2 block; inhibition, % at 6.6 µM;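 active = inhibition of pump activity above 50%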;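 note: 0% = DMSO and 100% = nicardipine full pump inhibition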
ABCG2 confirm: inhibits human ABCG2 efflux, confirmed at single point; shares compounds with ABCG2 block; IgMXP3 cells, JC-1 efflux, flow cytometry; inhibition, % at 6.6 µM; 270 compounds, 6% hits; AID 1453;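 active = inhibition above 50%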;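 note: 0% = DMSO wells and 100% = nicardipine pump inhibitor wells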
IgMXP3 autofluor: counter-screen for ABCG2 inhibitors: compound fluorescence in IgMXP3 cells | shares compounds with ABCG2 block | compound autofluorescence 488/530 nm, flow; stronger effect = higher value | fluorescence at 6.6 µM | 270 compounds, 30% hits;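 active = fluorescence in ABCG2-expressing cells above the plate's control-well mean plus 3 SD, cut at about 15 in these data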;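 note: median cell fluorescence with compound minus that of DMSO-treated control cells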
CCRF autofluor: counter-screen for ABCB1 inhibitors: compound fluorescence in CCRF-Adr cells | fluorescence at 6.6 µM | AID 1483 | compound autofluorescence 488/530 nm, flow cytometry; stronger effect = higher value | shares compounds with ABCG2 block | 270 compounds, 30% hits;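 active = fluorescence beyond the plate control mean plus 3 SD, with a fluorescence-to-maximum score over 2, cut at about 25 in these data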
An asterisk follows results filed as active; i = inactive; x = no result given; + = active, no number. In the library only some 3.3% were active in any assay of this set; here they are far more common.

SMILES	Cl transport mod	PMI act satM6P	ROMK primary	PMI act	ABCG2 block	ABCB1 inh	others
Cc1ccc(/C=N/Nc2cc(C)nc(N3CCOCC3)n2)cc1	0.769	x	x	x	x	x
O=[N+]([O-])c1ccc(OCCN2CCCCCC2)cc1	1.43	1.1	x	0.9	81.5*	-0.1	ABCB1 confirm=0.1;ABCG2 confirm=2.8;IgMXP3 autofluor=0.21;CCRF autofluor=5.76
NN/C(=C\[N+](=O)[O-])Nc1ccccc1	-0.688	2.6*	x	1.7	1.8	0.2
Cc1ccc(SCc2cc(=O)[nH]c(/N=C(\N)Nc3ccc(C)c(C)c3)n2)cc1	0.4	1.1	x	1	1.1	0.0
O=C(NCC1COc2ccccc2O1)C1CCCN(S(=O)(=O)c2cccc3nsnc23)C1 (centres undefined)	x	0.8	-2.46*	0.8	15.6	4.4
CCCC(=O)Nc1nnc(-c2ccc(Cl)s2)o1	x	1	x	1	2.1	0.7
Cc1cccc(OCC(=O)NC(=S)N2CCCc3ccccc32)c1	23.3*	1.2	-0.927	1.2	3.3	0.1
O=C(O)/C=C/C(=O)N1CCN(c2cccc(Cl)c2)CC1	0.697	1	0.186	1	-0.2	-0.1
CCOc1ccc2nc(N3C(=O)/C(=C/c4ccccc4)NC3=S)sc2c1	61.6*	1.1	x	1.1	-13.3	-1.9
N#C/C(=C(/O)COC(=O)c1ccc(C#N)cc1)c1nc2ccccc2s1	-2.68	1	-1.6	1	4.0	-0.4
CCOc1ccc2nc(SCC(=O)NC(=O)NCc3ccco3)[nH]c2c1	1.47	0.9	x	0.9	2.4	0.3
Cc1ccc(/C=N/n2c(-c3cccnc3)n[nH]c2=S)o1	1.61	x	x	x	x	x
COc1cc(/C=C2/C(=O)NN(c3cccc(F)c3)C2=O)ccc1OC(=O)c1ccco1	-0.921	1.2	-0.771	1.1	-3.0	-0.9
Cc1ccc2nc(NC(=S)NC(=O)c3cccs3)sc2c1	9.24*	1.1	x	1	0.1	0.0
CC1CCC(n2c(=S)[nH]c3ccccc3c2=O)CC1 (centres undefined)	29.5*	0.9	x	0.9	3.1	0.2
COc1cc(/C=N/NC(=O)c2ccc(F)cc2)ccc1OC(=O)c1ccco1	0.341	1.1	0.0389	1	3.4	0.7
N=c1oc2c3c4c(cc2cc1C(=O)Nc1ccccc1)CCCN4CCC3	i	0.7	x	1	+	131.2*	ABCB1 confirm=-13.7;ABCG2 confirm=-78.2;IgMXP3 autofluor=625*;CCRF autofluor=666*
COC(=O)c1ccc(-n2cc(-c3ccc(OC)cc3)[nH]c2=S)cc1	8.83*	1	-0.0692	0.9	6.7	0.7
O=C(NNC(=O)C1CC(c2cccnc2)=NO1)Nc1cccc(F)c1 (centres undefined)	x	1	-0.0234	1.1	0.0	0.1
COc1ccc(C2C3=C(CCCC3=O)Nc3ccc4ncccc4c32)cc1OC (centres undefined)	-1.32	0.6	0.302	0.9	0.0	63.0*	ABCB1 confirm=4.8;ABCG2 confirm=16.2;IgMXP3 autofluor=0.96;CCRF autofluor=10.2
Cc1cc(O)c(/C=N/Nc2ccccc2Cl)c(=O)o1	0.0463	2.2*	x	1.4	0.2	0.0
Cn1c(=O)[nH]c(=O)c2c1nc(Br)n2C/C=N/NC(=O)c1ccccc1	0.581	x	x	x	x	x
C/C(=N\NC(=S)NCc1ccccc1)c1ccc(C(C)(C)C)cc1	1.35	1	-0.0359	0.8	-0.6	0.9
O=C(NC(=S)Nc1ccc(C(F)(F)F)cc1)c1csnn1	66.6*	1.1	7.43*	1.1	1.7	0.3
COc1ccc(CN2CCn3nc(C(=O)NC(C)C)cc3C2=O)cc1	1.2	1	-0.152	1	0.0	41.4*	ABCB1 confirm=-1.5;ABCG2 confirm=4.3;IgMXP3 autofluor=3.41;CCRF autofluor=0.71
SMILES	Cl transport mod	PMI act satM6P	ROMK primary	PMI act	ABCG2 block	ABCB1 inh	others
COc1ccc(NC(=O)N2CCN(c3ccc([N+](=O)[O-])cc3)CC2)cc1	0.458	x	-0.18	x	24.0	0.0
COc1cccc(C2=NOC(C(=O)Nc3cccnc3Cl)C2)c1 (centres undefined)	0.32	1	-0.19	1.1	0.4	0.2
CC(=O)Nc1ccc2c(c1)ncn2-c1ccc(C)cc1	x	1.1	0.101	1.1	0.8	0.1
CC(=O)C(C(C)=O)c1c(Cl)c(O)c(O)c2c(C(=O)c3ccccc3)coc12	-5.29*	0.4	-3.43*	0.4	-1.3	-0.6
Cn1cccc1/C=N/NC(=O)c1cccc(OC(F)(F)C(F)F)c1	0.0739	1	0.0122	1	0.0	-0.3
CCCCOC(=O)Nc1ccc(C(=O)OCCC)cc1	-0.11	0.9	x	0.9	72.8	1.4	ABCB1 confirm=-0.2;ABCG2 confirm=28.9;IgMXP3 autofluor=5.16;CCRF autofluor=18.9
COc1ccc(/C=C2/S/C(=N/S(=O)(=O)Cc3ccccc3)NC2=O)cc1OC	-5.37	x	x	x	x	x
CC(c1ccco1)N(C(=O)c1ccccc1NS(=O)(=O)c1cc([N+](=O)[O-])ccc1Cl)c1ccccn1 (centres undefined)	5.4*	1.2	x	1.2	-11.7	0.9
CCOC(=O)c1sc(NN=C(C(=O)OC)C(=O)OC)c(C(=O)OCC)c1C	2.59	1	x	1	125.8*	0.5	ABCB1 confirm=2.1;ABCG2 confirm=25.6;IgMXP3 autofluor=-1.29;CCRF autofluor=-1.19
CC1=NC(C(F)(F)F)(C(F)(F)F)C2=C(CC(C)(C)CC2=O)N1Cc1ccco1	-0.692	1	0.91	0.9	2.2	0.9
COc1ccc(N(C(=O)Cc2cccs2)C(C(=O)NC2CCCCC2)c2cccn2C)cc1OC (centres undefined)	-0.0728	0.8	-3.89*	1	16.4	5.8
C=CCn1c(=N)n(CC(O)COc2ccccc2OC)c2ccccc21 (centres undefined)	-0.0867	0.9	x	1	1.7	0.4
Cc1cccc(NC(=S)NNC(=O)c2ccccc2Br)c1	3	1.2	0.575	1.1	-1.1	-0.5
O=C(COC(=O)C(Cc1ccccc1)NC(=O)c1ccc(Cl)cc1)c1ccc(Cl)cc1 (centres undefined)	-0.718	1	0.248	-0.1	5.8	0.8
O=C(Nc1ccccc1-c1ccccc1)C(c1ccccc1)c1ccccc1	0.929	1	0.278	0.9	0.4	0.9
CCCCCCc1cc2cc(-c3nnc(-c4ccccc4O)o3)c(=O)oc2cc1O	i	1	x	1.1	79.3	48.4*	ABCB1 confirm=15.0;ABCG2 confirm=10.5;IgMXP3 autofluor=116*;CCRF autofluor=111*
Cn1c(CCCOc2ccc(Cl)cc2Cl)nnc1SCC(=O)Nc1cccc(F)c1	-0.0511	1	x	0.9	111.0*	3.1	ABCB1 confirm=4.3;ABCG2 confirm=15.6;IgMXP3 autofluor=-1.74;CCRF autofluor=-1.19
CCOCCCNc1nc2c(C)cccn2c(=O)c1/C=C1\SC(=S)N(CC(C)C)C1=O	-0.654	1.1	x	1.1	141.0*	48.4*	ABCB1 confirm=7.3;ABCG2 confirm=40.3;IgMXP3 autofluor=43.8*;CCRF autofluor=211*

Screens: PubChem, several laboratories
